Screening results deposited in PubChem by The Scripps Research Institute Molecular Screening Center.
OX1R antag-1: antagonists of human orexin 1 receptor | O43613 | CHO/OX1R cells, Fluo-8 calcium fluorescence, orexin A | inhibition, % at 5 µM | 330,000 tested, 0.43% active | AID 434989;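 active means inhibition above its plate's threshold, mean inhibition of all tested compounds on the plate plus 3 SD, cut at about 37% in these data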
TAAR1 antag: human TAAR1 antagonism. CHO RD-HGA16 TAAR1, Fluo-8 calcium fluorescence, antagonist. inhibition, % at 3 µM. 360,000 tested, 1.5% active;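 active means inhibition above a per-plate cutoff, the mean inhibition of test compounds on that plate plus 3 SD, cut at about 49% in these data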
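Assay system: CHO-derived RD-HGA16 cells stably expressing human TAAR1 plus Gα16. Timing: 140 s kinetic read after compound, 140 s after agonist. Technique: kinetic Fluo-8 calcium fluorescence measurement. Measure: % inhibition of agonist calcium response.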
GalR3 antag: blocks the human galanin receptor 3 | 360,000 tested, 0.44% active | HEK293 GalR3-CNG cAMP membrane potential fluorescence; galR3 body fused to GalR1 C-terminus | inhibition, % at 3 µM | O60755;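 active means inhibition above the screen-wide average plus 3 SD, cut at about 13% in these data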;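 further: forskolin and galanin both at EC90 stimulate the cells; cAMP rise reported by CNG channel membrane potential dye signal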
Target sequence (O60755 1-299 limits assumed): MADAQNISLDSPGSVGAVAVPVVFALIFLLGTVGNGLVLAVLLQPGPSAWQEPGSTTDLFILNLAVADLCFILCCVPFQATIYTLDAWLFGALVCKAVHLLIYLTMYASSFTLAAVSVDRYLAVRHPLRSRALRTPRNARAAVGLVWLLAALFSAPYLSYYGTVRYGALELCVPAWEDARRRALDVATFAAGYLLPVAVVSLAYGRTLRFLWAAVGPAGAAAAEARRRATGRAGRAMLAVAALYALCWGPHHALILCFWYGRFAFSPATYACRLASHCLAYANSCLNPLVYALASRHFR
CHO parental Ca: counter-screen for OX1R antagonists: effect in parental CHO cells; inhibition, % at 5.6 µM; 330,000 tested, 0.63% active; AID 463079; parental CHO-K1, ATP-induced calcium, Fluo-8 fluorescence;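 active means inhibition above that plate's mean sample inhibition plus 3 SD, cut at about 26% in these data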
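Material – parental CHO cells · Reagent – ATP stimulus · Compound – single nominal dose of 5.6 µM per compound · Detection – Fluo-8 fluorescence · Read-out basis – percent inhibition of calcium signal · Controls – ATP-challenged DMSO wells low, unchallenged DMSO wells high · Repeats – no replicates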
TAAR1 agonist: human TAAR1 agonism; Q96RJ0; activation, % at 3 µM; 360,000 tested, 0.99% active; CHO RD-HGA16 TAAR1, Fluo-8 calcium fluorescence; vehicle wells 0%, saturating PEA agonist 100%; AID 624467;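 active means activation above the mean activation of all test compounds in the run plus 3 SD, cut at about 38% in these data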
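Assay system: CHO-derived RD-HGA16 cells with stable Gα16 and human TAAR1; timing: 17-24 h seeding, 75 min 37 °C dye, 30 min RT; read-out: % activation from peak over basal fluorescence ratio, DMSO-to-PEA scaled; measured by: kinetic Fluo-8 calcium fluorescence; benchmarks: low control DMSO, high control PEA (EC100); doses: 3 µM single concentration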
OX1R antag-2: OX1R (human) antagonism | O43613 | OX1R-expressing cells, FRET antagonist read-out | inhibition, % at 6.6 µM | 330,000 tested, 1.8% active | AID 485270; in the data active means inhibition mostly above about 38%, no sharp cut-off; inactive means mostly below about 40%
OX1R HTRF confirm: confirmation of human orexin 1 receptor antagonists, HTRF format; shares compounds with OX1R antag-2; OX1R-expressing cells, HTRF antagonist assay; inhibition, % at 6.6 µM; 1,800 tested, 49% active; AID 492964; in the data active means inhibition above about 55%;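 further: CHO cells expressing OX1R stimulated with orexin A at about EC80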
CHO-K1 HTRF cnt: counter-screen: parental CHO-K1 HTRF response; shares compounds with OX1R antag-2; 1,800 tested, 48% active; inhibition, % at 6.6 µM; parental CHO-K1 cells, HTRF counterscreen; AID 493232; in the data active means inhibition above about 17%
Each line names hits and unclear results; the compound was inactive in the other large screens (follow-up assays come after a bar, where shown). Most compounds without a hit are left out; they make up all but 4.2% or so of the library.

O=C1C(Cl)=C(NCc2cccnc2)C(=O)c2ccccc21	OX1R antag-2 83.8 | OX1R HTRF confirm 65.9 | CHO-K1 HTRF cnt 98.0
Cc1cc(C(=O)Nc2ccc(Br)cc2)c2ccccc2n1	none
Cc1ccc(OCCSc2nc3ncnc(N)c3[nH]2)cc1	OX1R antag-2 99 | OX1R HTRF confirm inactive | CHO-K1 HTRF cnt inactive
COc1ccc(/C=c2\s/c(=C/C(=O)c3ccc(C)cc3)[nH]c2=O)cc1OC	OX1R antag-2 82.2 | OX1R HTRF confirm 84.3 | CHO-K1 HTRF cnt 18.6
O=C(Nc1cccc(Cl)c1)Nc1ccc(Br)cc1F	OX1R antag-2 82.5 | OX1R HTRF confirm inactive | CHO-K1 HTRF cnt inactive
CC(=O)c1c(C)[nH]c(C(=O)COC(=O)CNS(=O)(=O)c2ccccc2)c1C	none
Brc1cc2ccccc2[n+](Cc2ccccc2)c1	OX1R antag-2 102 | OX1R HTRF confirm inactive | CHO-K1 HTRF cnt 62
COc1cc(NC(=O)C2C3C=CC(C3)C2C(=O)O)c(OC)cc1Cl (configuration not stated)	none
O=C(c1cccc(F)c1)N(Cc1nc2ccccc2c(=O)[nH]1)C1CCCC1	none
N#C/C(=C\c1c(Oc2ccccc2F)nc2ccccn2c1=O)C(=O)NC1CCS(=O)(=O)C1 (configuration not stated)	OX1R antag-2 89 | OX1R HTRF confirm inactive | CHO-K1 HTRF cnt 36
CNc1c(C(=O)O)ccc2c1C(=O)c1ccccc1C2=O	OX1R antag-2 110.9 | OX1R HTRF confirm 61.7 | CHO-K1 HTRF cnt 85.7
COc1ccc(N=Nc2nc3cc(Br)c(Br)cc3n2C)c(OC)c1	OX1R antag-2 84 | OX1R HTRF confirm 88 | CHO-K1 HTRF cnt 19
NC1=NC[C@H](c2ccccc2)N1CC1CCCCC1	none
N=c1c(C(=O)NCc2ccco2)cc2c(=O)n3ccccc3nc2n1CCc1ccccc1	OX1R antag-2 114 | OX1R HTRF confirm inactive | CHO-K1 HTRF cnt 42
Cc1c(NC(=O)Nc2ccc(F)cc2F)c(=O)n(-c2ccccc2)n1C	none
CCNc1cc2n(c(=O)n1)CCc1cc(OC)c(OC)cc1-2	none
CC(=O)NC1=C(Nc2ccc(N(C)C)cc2)C(=O)c2ccccc2C1=O	OX1R antag-2 120 | OX1R HTRF confirm 66 | CHO-K1 HTRF cnt 92
CN(C1CCCCC1)S(=O)(=O)c1cc2c3c(c1)CCN3C(=O)CC2	OX1R antag-2 94.0 | OX1R HTRF confirm inactive | CHO-K1 HTRF cnt inactive
C[C@@H]1C=CCCO[C@]12C(=O)Nc1ccccc12	none (no result: OX1R antag-1, CHO parental Ca, OX1R antag-2)
Cc1cc(C)n2[nH]c(=O)c(N=Nc3ccc(S(N)(=O)=O)cc3)c2n1	OX1R antag-2 87.7 | OX1R HTRF confirm 57.1 | CHO-K1 HTRF cnt 85.1
Cc1ccc(NC(=O)Cn2nc(C(=O)O)c3ccccc3c2=O)cc1S(=O)(=O)N1CCOCC1	none
O=C(Nc1cccc(S(=O)(=O)NC2=NCCC2)c1)C1CCC1	none
O=C1C(Cl)=C(NCC2CCCO2)C(=O)N1c1cccc(Cl)c1Cl (configuration not stated)	none
O=C(N/N=C/c1ccncc1)c1sc2ccccc2c1Cl	none
CC(=O)Oc1cccc(N2C(=O)c3cccc4c([N+](=O)[O-])ccc(c34)C2=O)c1	OX1R antag-2 114.9 | OX1R HTRF confirm 99.0 | CHO-K1 HTRF cnt 72.4
O=C(O)c1ccccc1NC(=O)C1CCN(S(=O)(=O)c2cccc3nsnc23)CC1	none
Cc1ccc(N=Nc2c(=O)[nH]n3c(C)cc(C)nc23)cc1	OX1R antag-2 173.9 | OX1R HTRF confirm inactive | CHO-K1 HTRF cnt 80.0
O=C1CN(S(=O)(=O)c2ccc([N+](=O)[O-])cc2)CC(=O)N1	OX1R antag-2 76.8 | OX1R HTRF confirm inactive | CHO-K1 HTRF cnt 65.6
O=C(Cn1cnnn1)OCC(=O)c1ccc(Cl)s1	none
COc1ccc(OC2CCN(S(=O)(=O)c3ccc(OC)c(OC)c3)CC2)cc1	none
